An excerpt weighted towards active compounds, which were near 2.3% of everything screened.
TRPC4 agonist – TRPC4 (mouse) channel activation | Q9QUQ5 | HEK293 TRPC4beta/mu-opioid, Fluo4 calcium fluorescence; stronger effect = higher value | B-score at 10 µM | 310,000 compounds, 0.49% hits | AID 2237;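 active = B-score above 5 SD of library B-scores, and initial fluorescence ratio not above library mean plus 5 SD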;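 also: positive B-score marks a calcium rise read as TRPC4 activation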
Target sequence (Q9QUQ5 whole entry, looked up): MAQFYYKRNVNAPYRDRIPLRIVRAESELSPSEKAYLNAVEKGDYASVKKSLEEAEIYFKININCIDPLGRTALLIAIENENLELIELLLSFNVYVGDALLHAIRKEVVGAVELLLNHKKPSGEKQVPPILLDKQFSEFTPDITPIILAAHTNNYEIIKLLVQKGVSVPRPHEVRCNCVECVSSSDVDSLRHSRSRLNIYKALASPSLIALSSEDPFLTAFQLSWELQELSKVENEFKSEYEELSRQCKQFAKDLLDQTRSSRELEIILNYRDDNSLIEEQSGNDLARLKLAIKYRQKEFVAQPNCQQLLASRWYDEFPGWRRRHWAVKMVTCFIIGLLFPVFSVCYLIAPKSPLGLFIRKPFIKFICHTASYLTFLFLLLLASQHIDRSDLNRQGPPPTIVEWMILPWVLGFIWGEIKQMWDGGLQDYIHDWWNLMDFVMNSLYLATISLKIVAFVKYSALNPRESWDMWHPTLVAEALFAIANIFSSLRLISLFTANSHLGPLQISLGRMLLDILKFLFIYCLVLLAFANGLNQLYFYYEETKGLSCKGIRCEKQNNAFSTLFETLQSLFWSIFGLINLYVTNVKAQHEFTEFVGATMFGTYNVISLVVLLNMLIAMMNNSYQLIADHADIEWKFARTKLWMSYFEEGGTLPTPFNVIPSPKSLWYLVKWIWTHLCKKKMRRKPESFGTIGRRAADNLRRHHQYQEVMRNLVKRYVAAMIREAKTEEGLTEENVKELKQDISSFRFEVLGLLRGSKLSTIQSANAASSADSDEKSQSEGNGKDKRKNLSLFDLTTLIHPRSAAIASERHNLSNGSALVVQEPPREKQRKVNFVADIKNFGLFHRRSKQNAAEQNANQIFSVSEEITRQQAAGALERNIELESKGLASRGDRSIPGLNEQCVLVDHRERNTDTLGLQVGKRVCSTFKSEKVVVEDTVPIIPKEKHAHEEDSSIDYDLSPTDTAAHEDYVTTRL
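Assay system: HEK293 stable line with TRPC4beta plus mu-opioid receptor; schedule: 45 min room-temperature Fluo4 loading, 110 s read; technique: kinetic Fluo4 calcium fluorescence; evaluation: integrated baseline-normalised fluorescence ratio, converted to per-well B score; controls: buffer (low) and maximal DAMGO (high)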
TRPC4 PAM – allosteric potentiators of mouse TRPC4 channel | 310,000 compounds, 0.42% hits | B-score at 10 µM | HEK293 TRPC4beta/mu-opioid, DAMGO EC20, Fluo-4 Ca2+ flux; stronger effect = higher value | Q9QUQ5 | AID 2227;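 active = B-score of calcium response area above 5 SD of library B-scores, with initial fluorescence ratio within 5 SD of library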;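 also: B-score of integrated fluorescence ratio over time as area under calcium response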
TRPC6 inhibitor – mouse TRPC6 channel inhibition; HEK293-TRPC6, membrane potential dye, ACh-evoked depolarization; stronger effect = lower value; B-score at 10 µM; 310,000 compounds, 1.1% hits; AID 2553;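 active = B-score under library mean minus 3 SD, initial fluorescence not abnormally high, positive integrated signal ratio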;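 also: B-score derived from integrated fluorescence ratio over the kinetic read; more negative B-score means stronger inhibition of depolarization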
TRPC4 block – TRPC4 (mouse) channel inhibition | B-score at 10 µM | 300,000 compounds, 0.39% hits | Q9QUQ5 | HEK293 TRPC4beta/mu-opioid, DAMGO-evoked Fluo4 calcium flux; stronger effect = lower value;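 active = B-score over 3 SD under the library average, no early fluorescence shift, positive overall ratio signal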
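Material: HEK293 cells with stable TRPC4beta plus mu-opioid receptor expression; probe or stimulus: DAMGO in two steps, submaximal then maximal; technique: Fluo4 calcium fluorescence by kinetic imaging, 5 s 1 Hz baseline; measure: integrated fluorescence ratio relative to baseline, converted to per-well B score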
TRPC6 act – activators of mouse TRPC6 channel. Q61143. HEK293-TRPC6 membrane potential dye fluorescence; stronger effect = higher value. 310,000 compounds, 0.13% hits. B-score at 10 µM;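 active = B-score of the integrated fluorescence ratio above library mean plus 3 SD, and starting fluorescence ratio within library mean plus 5 SD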;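 also: higher score means more depolarization so channel activation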
TRPC4 spec 2 – second check of whether TRPC6 inhibitors also affect mouse TRPC4; shares compounds with TRPC6 inhibitor; HEK293 TRPC4/MOR, membrane potential dye fluorescence; channel activated by saturating DAMGO dose; inhibition, % at 10 µM; 920 compounds, 42% hits; AID 2776;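 active = compounds whose fluorescence signal differed from control wells by over 3 SD, either direction, in both duplicate plates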
TRPC4 spec – tests whether TRPC6 inhibitors also affect mouse TRPC4 | shares compounds with TRPC6 inhibitor | HEK293 TRPC4/mu-opioid, membrane potential fluorescence | activity change, negative = inhibition, % at 10 µM | 920 compounds, 61% hits;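 active = rise or fall in signal beyond 3 SD of buffer-only wells in both replicate plates, either sign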;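 also: integrated kinetic ratio of fluorescence range over baseline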
HEK293 MPD ctr 2-1 – second counter-screen for TRPC6 inhibitors: parental HEK293 cells. shares compounds with TRPC6 inhibitor. parental HEK293 membrane potential dye fluorescence; maximal acetylcholine challenge after compound addition. signal change vs control, % at 10 µM. 920 compounds, 31% hits;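 active = membrane potential signal moving either way by over 3 SD of the maximum-effect control, in both duplicate plates, meaning non-specific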
HEK293 MPD ctr-1 – parental HEK293 nonspecific activity of TRPC6 inhibitors | shares compounds with TRPC6 inhibitor | parental HEK293 membrane potential dye fluorescence | membrane potential signal change, % at 10 µM | 920 compounds, 60% hits;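 active = membrane potential signal shifting up or down by more than 3 SD of buffer-only wells, on both duplicate plates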
HEK293 MPD ctr-2 – checks TRPC6 modulator effects in parental HEK293 cells. membrane potential dye fluorescence. 2,400 compounds, 51% hits. shares compounds with TRPC6 inhibitor. membrane potential signal change, % at 10 µM;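 active = membrane potential signal moves up or down beyond 5 SD from buffer-only wells, on both duplicate plates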
HEK293 MPD ctr 2-2 – second counter-screen for TRPC6 modulators: effect in parental HEK293 cells; inhibition, % at 10 µM; 2,400 compounds, 14% hits; AID 488926; membrane potential dye fluorescence; after compound, maximal acetylcholine stimulation; shares compounds with TRPC6 inhibitor;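 active = membrane potential signal drops by more than 5 SD from the mean control signal, in both duplicate plates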;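 also: plate controls were acetylcholine ECmax control wells for no effect and buffer only wells for full effect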
TRPC4 ctr mod – tests whether TRPC6 modulators also affect mouse TRPC4. shares compounds with TRPC6 inhibitor. HEK293 TRPC4/mu-opioid, membrane potential fluorescence. percent change from control (negative = decrease, positive = increase), % at 10 µM. 2,400 compounds, 69% hits. AID 488927;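 active = membrane potential signal moved up or down beyond 5 SD of buffer control wells, in both duplicate plates, actives on both sides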;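 also: plate controls were assay buffer wells for no effect and DAMGO maximal-effect wells for full effect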
TRPC4 ctr inh 2 – second check of whether TRPC6 modulators also affect mouse TRPC4; shares compounds with TRPC6 inhibitor; HEK293 TRPC4/mu-opioid, membrane potential dye fluorescence; stimulated with maximal-effect DAMGO; inhibition, % at 10 µM; 2,400 compounds, 55% hits; AID 488928;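 active = drop in membrane potential signal beyond 5 SD of the control wells in both duplicate plates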;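 also: TRPC4 counter screen for TRPC6 hits run under conditions tuned for TRPC6 not TRPC4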
TRPC6 inh conf – mouse TRPC6 inhibitor confirmation. shares compounds with TRPC6 inhibitor. HEK293-TRPC6, membrane potential dye, ACh-evoked depolarization. inhibition, % at 10 µM. 3,300 compounds, 43% hits;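 active = fluorescence ratio falls more than 5 SD below the full-stimulation control mean, in both duplicate runs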;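 also: integrated fluorescence ratio of peak minus minimum over baseline after agonist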
TRPC6 act confirm – mouse TRPC6 activator confirmation. shares compounds with TRPC6 inhibitor. HEK293-TRPC6 membrane potential dye fluorescence, FDSS. activation, % at 10 µM. 2,800 compounds, 11% hits. AID 488961;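 active = ratio signal rise beyond 5 SD above unstimulated control wells' mean, seen in both duplicate runs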;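 also: plate controls were buffer EC0 wells for no effect and acetylcholine ECmax response for full effect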
The depositor's hits bear a star; i = inactive; / = not tested or not shown.

SMILES	TRPC4 agonist	TRPC4 PAM	TRPC6 inhibitor	TRPC4 block	TRPC6 act	HEK293 MPD ctr-2	HEK293 MPD ctr 2-2	TRPC4 ctr mod	TRPC4 ctr inh 2	TRPC6 inh conf	TRPC6 act confirm	others
COc1ccc(C2OC(=O)CC2C(=O)NCc2ccc(Cl)cc2)cc1OC (stereo not drawn)	i	i	i	i	i	/	/	/	/	/	/
N#Cc1nc(/C=C/c2ccccc2)oc1NCCCN1CCOCC1	i	i	-7.1*	i	i	/	/	/	/	i	i	TRPC4 spec 2=i;TRPC4 spec=i;HEK293 MPD ctr 2-1=i;HEK293 MPD ctr-1=i
N=c1c(C(=O)NCC2CCCO2)cc2c(=O)n3ccccc3nc2n1C1CCCC1 (stereo not drawn)	i	i	-5.9*	i	i	i	i	i	i	i	i
CN1\C(=C/C=C/C=C/C=[N+](C)C)C(C)(C)c2ccccc21	i	i	-5.2*	i	i	533%*	i	-20%*	32%*	48%*	i
O=C(CN1CCN(c2ncccn2)CC1)N1CCCC1	i	i	-5.3*	i	i	i	i	i	i	i	i
COCCCNC(=S)N1CCCN(c2nc3cc(C)ccc3cc2C#N)CC1	i	i	-11*	i	i	/	/	/	/	85%*	/	TRPC4 spec 2=i;TRPC4 spec=i;HEK293 MPD ctr 2-1=i;HEK293 MPD ctr-1=i
C/C(=N\NC1=NCCN1)c1ccc(N)c([N+](=O)[O-])c1	i	i	-6*	i	i	i	108%*	i	32%*	48%*	i
COCCCNC(=O)C1CCC(CNS(=O)(=O)c2ccc(C)cc2)CC1 (stereo not drawn)	i	i	-6.3*	i	i	99%*	i	22%*	i	i	i
CCOC(=O)CCCCCN1C(=O)c2cccc3cccc(c23)C1=O	i	i	i	i	i	/	/	/	/	/	/
O=[N+]([O-])c1ccc(NC(=S)NCCc2ccc(F)cc2)cc1	i	i	-5.3*	i	i	i	i	i	62%*	i	i
CCOC(=O)c1cnn(CCOC(=O)c2ccc(F)cc2)c1NC(=O)c1ccc(F)cc1	i	i	i	i	i	/	/	/	/	/	/
COc1cc2c(cc1OC)C1(Nc3c-2c(Cc2ccccc2)nn3-c2ccccc2)C(=O)Nc2ccccc21 (stereo not drawn)	i	i	-6.8*	i	i	/	/	/	/	i	i	TRPC4 spec 2=i;TRPC4 spec=-9.5%*;HEK293 MPD ctr 2-1=i;HEK293 MPD ctr-1=i
COc1ccc(CCNCc2c(OC)ccc3ccccc23)cc1OC	i	i	i	i	i	/	/	/	/	/	/
O=[N+]([O-])c1cc(C(F)(F)F)ccc1NC1CCN(Cc2ccccc2)CC1	i	i	i	i	i	/	/	/	/	/	/
Cc1cc(=O)[nH]c(SCC(=O)c2ccc(F)c(C)c2)n1	i	i	i	i	i	/	/	/	/	/	/
CC(=O)c1cccc(Nc2cc(C)nc3ccc(C)cc23)c1	i	i	-6.6*	i	i	/	/	/	/	i	i	TRPC4 spec 2=66%*;TRPC4 spec=-22%*;HEK293 MPD ctr 2-1=14%*;HEK293 MPD ctr-1=-260%*
CCC(C)NS(=O)(=O)c1ccc(NC(=O)C2CCN(C(=O)c3ccco3)CC2)cc1 (stereo not drawn)	i	i	i	i	i	/	/	/	/	/	/
Cc1onc(-c2ccccc2)c1C(=O)NNC(=S)NC(=O)c1ccc(Cl)cc1Cl	375*	i	-5.8*	i	i	96%*	i	36%*	36%*	i	/
CCCNS(=O)(=O)c1cc(Br)cc2c1N(C(=O)CC)CC2	i	i	i	i	i	/	/	/	/	/	/
CCC(=O)N/C(=N/c1nc(C)cc(C)n1)Nc1cccc(OC)c1	i	i	-5.8*	i	i	i	i	i	i	i	i
Cc1cccc(C(=O)Nc2cccc3c2CCCC3)c1	i	i	i	i	i	/	/	/	/	/	/
CCOC(=O)C1(CCOc2ccccc2)CCN(Cc2nccn2CC)CC1	i	i	i	i	i	/	/	/	/	/	/
Cc1ccc(-n2cc(CNCCN3CCOC3=O)c(-c3cccc(C)c3)n2)cc1	i	i	-5.8*	i	i	i	i	10%*	58%*	i	i
CCC(C)[C@H]1CNCCN1CCc1cc(C(F)(F)F)cc(C(F)(F)F)c1 (stereo partly drawn)	i	i	-7.2*	i	i	/	/	/	/	i	i	TRPC4 spec 2=54%*;TRPC4 spec=i;HEK293 MPD ctr 2-1=i;HEK293 MPD ctr-1=i
Cc1cccc(-c2nc(NCCCN3CCOCC3)c3ccccc3n2)c1	i	i	-9.6*	i	i	/	/	/	/	79%*	i	TRPC4 spec 2=38%*;TRPC4 spec=-21%*;HEK293 MPD ctr 2-1=i;HEK293 MPD ctr-1=-284%*
Cc1sc2nc(CN3CCCC3)nc(NCc3ccncc3)c2c1C	i	i	i	i	i	/	/	/	/	/	/
OCCCn1c(-c2ccccc2)csc1=Nc1ccccc1	i	i	-5.8*	i	i	382%*	141%*	76%*	i	126%*	/
COc1cc(OC)cc(C(=O)N[C@H](C(=O)OCC(N)=O)C(C)C)c1	i	i	i	i	i	/	/	/	/	/	/
O=[N+]([O-])c1cc(Cl)cc(/C=N/NC(=S)Nc2ccc(S(=O)(=O)N3CCOCC3)cc2)c1O	i	26*	-7.6*	i	i	/	/	/	/	i	i	TRPC4 spec 2=57%*;TRPC4 spec=-24%*;HEK293 MPD ctr 2-1=i;HEK293 MPD ctr-1=-274%*

Screening results: PubChem, Johns Hopkins Ion Channel Center
